From ChEMBL document CHEMBL4513216, “Probing the Open Global Health Chemical Diversity Library for Multistage-Active Starting Points for Next-Generation Antimalarials” (ACS Infect Dis, 2020) come the findings set out here.

Structures are written as SMILES.

This data set is described as follows: Toxicity liver stage against HepG2, at 10uM. The conditions noted are these: human, HepG2-A16-CD81EGFP cells; read-out: INHIBITION
On the set-up: test concentration 10 uM, cell line HepG2-A16-CD81EGFP. The format is cell-based. The procedure, abridged: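 Uninfected HepG2-A16-CD81EGFP cells, 3 × 10^3 per well, 1536-well, plated on prespotted compound at 10 μM final, parasite-free screening media added to match infected plates; puromycin 10 μM positive, DMSO 0.5% negative; run in parallel with 48 h PbLuc assay at 37 °C, 5% CO2; viability by CellTiter-Glo luminescence, normalized to controls.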

`O=C(O)C(c1ccc2c(c1)OCO2)N1CCCCCC1` (centres undefined): the cytotoxicity at 10 µM was -0.293%.
In the case of `CNc1nc(CNC(=O)Nc2ccccc2OC(C)C)cs1` it was -12.1%; in that of `O=C(NC1CCNC1)C1(N2CCCCC2)Cc2ccccc2C1` (centres undefined), -5.76%; in that of `Cc1cc(C2CCCN2C(=O)CN2CC3(CCNCC3)OC2=O)on1` (centres undefined), 16.4%.
For the compound `Cc1noc(C(C)N(C)CC(=O)NCCc2ccc(Cl)cc2)n1` (centres undefined), the cytotoxicity at 10 µM was 10.3%.
In the case of `COC(=O)N1CCC(c2nnc(Cn3ccnc3)n2C)CC1` it was -110%; in that of `N#Cc1cccc(C(=O)N2CC[C@H]3[C@H]2CCN3CC2CCOCC2)c1`, -77%.
The figure for `O=C(Nc1cccnc1)[C@@H]1CCO[C@@H]2CCN(Cc3cccnc3)C[C@@H]21` is 4.78%; for `N#Cc1ccc(CS(=O)(=O)NC(=O)c2ccc(C#N)cc2)cc1` it is 5.47%; for `CS(=O)(=O)c1ccccc1C(=O)NCCCN1CCc2ccccc2C1` it is 1.01%.
The figure for `CCc1n[nH]c(C2CN(C(=O)c3cnc(C)cn3)CCO2)n1` (centres undefined) is -2.9%.
As for `NC(=O)C(CNC(=O)CCc1ccccc1)Cc1ccc(F)cc1` (centres undefined), the cytotoxicity at 10 µM amounted to 6.62%.
Regarding `CCOc1ccc(NC2CCN(CC(F)(F)F)C2=O)cc1C` (centres undefined), the cytotoxicity at 10 µM worked out at 1.41%.
As for `Cc1cc(NCc2ccc(O)cc2)n2nc(C)cc2n1`, the cytotoxicity at 10 µM is -0.881%.
Take `CC(C)c1cc(CNC(=O)NCc2cccc(N3CC=CC3)c2)on1`: the cytotoxicity at 10 µM worked out at 9.99%.
With `COCCN1CCC2(CCN(CC3CC3)CC2)C1=O`, the cytotoxicity at 10 µM turned out to be 7.55%.
The figure for `Cc1noc(C2CCN(C(=O)CN(C)c3ccc(Cl)cn3)CC2)n1` is -6.98%; for `Cc1ccc(OCc2occc2C(=O)N2CCOC(C(=O)O)C2)cc1` (centres undefined) it is -2.14%.
In the case of `Cc1nc(N2CCC(C(O)c3nccn3C)CC2)c2sccc2n1` (centres undefined) it was -19.5%; in that of `CCCN(C(=O)c1cc2c([nH]c1=O)CCCC2=O)C1CCCCC1`, -0.708%; in that of `CN(Cc1ccc(Cl)s1)C(=O)CN(C)C1CCCc2ccccc21` (centres undefined), 21.4%.
In the case of `Cc1cnn(CC2CCCN2CC(=O)N(C)CCC#N)c1` (centres undefined) it was 7%; in that of `N#Cc1ccc(N2CCC3(CCCN(c4ccccn4)C3)C2)nc1` (centres undefined), 15.6%; in that of `CC(C)Nc1ncnc2c1CCN(Cc1nccn1C)CC2`, 0.507%.
`O=C1[C@H]2CN(Cc3cccs3)C[C@H]2CN1CCN1CCCC1`: the cytotoxicity at 10 µM is -12.7%.
In the case of `Cc1ncc(CN2CCOC(c3ccc(-c4cnn(C)c4)cn3)C2)s1` (centres undefined), the cytotoxicity at 10 µM is -23%.
The figure for `Cc1c(C(=O)N2CCCSCC2)nnn1-c1ccccc1Cl` is 8.31%.
For the compound `Cc1cccc2c1NC1(CCOCC1)NC2=O`, the cytotoxicity at 10 µM was -49.6%.
The figure for `CCN1C[C@H]2CCN(C(=O)NC3CCCC3)CC[C@H]2S1(=O)=O` is -3.52%; for `CC(C)(C)c1noc(CCC(=O)N2CCN(Cc3ccco3)CC2)n1` it is 6.11%.
The figure for `COc1cccc2c1OCC(C(=O)NCCc1nnc(C)s1)C2` (centres undefined) is -42.1%.
Turning to `Cc1nc2c(N3CCN(CCO)CC3)nc(N)nc2n1C`, the cytotoxicity at 10 µM was -10.8%.
In the case of `COc1ccc(Br)c(C(=O)NCC2CCN(S(=O)(=O)C3CC3)CC2)c1`, the cytotoxicity at 10 µM was -24.3%.
The figure for `CCOC(=O)c1coc(N2CCN(Cc3cccc(OC)c3)C(=O)C2)n1` is -1.83%.
The figure for `O=C1NCCN1C1CCN(CCc2cccs2)CC1` is -1.32%; for `Cn1cc(NC(=O)c2cccc3cccnc23)ccc1=O` it is -4.83%; for `CCN1C(=O)CCCC12CCCN(C(=O)c1ccsc1)C2` (centres undefined) it is -153%.
The figure for `COCCNC(=O)CCn1ncc2c(Cl)cccc21` is 10.5%; for `CC(=O)Nc1cccc(CN2CCCC2C(=O)Nc2nccs2)c1` (centres undefined) it is 6.12%.
